Data as given in ChEMBL document CHEMBL1123060, “Substrate specificity of pyroglutamylaminopeptidase” (J Med Chem, 1985).

Columns and labels:
[1] = Inhibition of pyroglutamylaminopeptidase at a dose of 8.32 mM relative to 2-Oxo-hexahydro-pyrimidine-4-carboxylic acid; conditions: 8320 µM
Outline: (§1)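 Enzyme purchased commercially, 5.5 units per digestion in pH 8.0 phosphate deblocking buffer (5% glycerol, 5 mM DTT, 10 mM EDTA, N2/Ar-purged). Preincubated 3 min at 37 °C, then substrate plus Leu internal standard added with the inhibitor at the stated level and digested 180 min at 37 °C. Gly-Ile released was quantitated by amino acid analysis. Values are cleavage relative to the uninhibited digest (set to 1.0), from a single experiment.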

[2] = Inhibition of pyroglutamylaminopeptidase at a dose of 16.64 mM relative to 2-Oxo-hexahydro-pyrimidine-4-carboxylic acid; conditions: 16640 µM; outline: as §1
[3] = Inhibition of pyroglutamylaminopeptidase at a dose of 8.32 mM relative to Pyrrolidin-2-one-CO-Gly-Ile; conditions: 8320 µM; outline: as §1
[4] = Inhibition of pyroglutamylaminopeptidase at a dose of 16.64 mM relative to Pyrrolidin-2-one-CO-Gly-Ile; conditions: 16640 µM; outline: as §1
[5] = Inhibition of pyroglutamylaminopeptidase at a dose of 13.02 mM relative to 2-Oxo-hexahydro-pyrimidine-4-carboxylic acid; conditions: 13020 µM; outline: as §1
[6] = Inhibition of pyroglutamylaminopeptidase at a dose of 6.51 mM relative to 2-Oxo-hexahydro-pyrimidine-4-carboxylic acid; conditions: 6510 µM; outline: as §1
[7] = Inhibition of pyroglutamylaminopeptidase at a dose of 6.51 mM relative to Pyrrolidin-2-one-CO-Gly-Ile; conditions: 6510 µM; outline: as §1
[8] = Inhibition of pyroglutamylaminopeptidase at a dose of 13.02 mM relative to Pyrrolidin-2-one-CO-Gly-Ile; conditions: 13020 µM; outline: as §1

Structure (SMILES) | Hydrolysis rate [1] | Hydrolysis rate [2] | Hydrolysis rate [3] | Hydrolysis rate [4] | Hydrolysis rate [5] | Hydrolysis rate [6] | Hydrolysis rate [7] | Hydrolysis rate [8]
O=C1NCCC(C(=O)O)N1 (configuration not stated) | 0.86 | 0.752 | 0.889 | 0.884 | – | – | – | –
O=C1CC[C@@H](C(=O)O)N1 [PIDOLIC ACID] | – | – | – | – | 0.093 | 0.206 | 0.586 | 0.333
O=C1NCC(C(=O)O)N1 (configuration not stated) | – | – | – | – | 0.308 | 0.533 | 0.854 | 0.707
